In one test the test system is Hepatitis C virus. The experiment in a line: Antiviral activity against HCV 1b con1 assessed as inhibition of viral RNA replication after 3 days by RT-PCR analysis. Particulars: Con1, 72 h. Format: functional, organism-based, Hepacivirus hominis. In outline:
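Genotype 1b-Con1 replicon cells were seeded at 5000/well one day before dosing. Inhibitor was added at 0.5% final DMSO in medium with 5% FBS, and cells were harvested after 3 days. Replicon RNA was quantified by Taqman real-time RT-PCR normalized to GAPDH RNA. EC50 came from 10 serial twofold dilutions in duplicate.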

Test [1] can be described thus: Inhibition of HCV NS5B Cdelta21 RNA polymerase activity assessed as incorporation of [33P]-CTP into heteropolymer RNA template after 150 mins. Also noted: species or system Hepacivirus hominis. The method, boiled down:
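Radiolabeled nucleotide incorporation using 30 nM NS5B (Δ21) with 100 nM heteropolymer RNA template and 0.25 mM trinucleotide initiator. Buffer: 20 mM HEPES pH 7.3, 7.5 mM DTT, 20 units/mL RNasin, 10 mM MgCl₂, 60 mM NaCl, BSA, GTP/ATP/UTP, [³³P]-CTP with 20 nM CTP. Run 150 min at room temperature, EDTA-stopped, filter-washed, incorporated label counted. IC50 from 10 twofold dilutions in duplicate.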

Our source for the EC50 and IC50 values is ChEMBL document CHEMBL1932928, “II. Novel HCV NS5B polymerase inhibitors: discovery of indole C2 acyl sulfonamides” (Bioorg Med Chem Lett, 2012).

Molecules are shown by their SMILES.

By EC50 is commonly meant the concentration needed to bring the measured effect to its halfway point. Usually IC50 stands for the midpoint of a concentration-inhibition curve. As to `Cc1cc(F)ccc1S(=O)(=O)NC(=O)c1c(-c2ccc[nH]c2=O)c2cc(Cl)ccc2n1Cc1ccnc(N)c1`, in the test with Hepatitis C virus, the EC50 was determined as 1900 nM. The concentration for half-maximal inhibition (IC50) in test [1] stood at 34 nM.

Turning to `COC(=O)c1ccc(S(=O)(=O)NC(=O)c2c(-c3ccc[nH]c3=O)c3cc(Cl)ccc3n2Cc2ccnc(N)c2)cc1`, the 50% effective concentration (EC50) in the test with Hepatitis C virus came out at 1100 nM. In addition, the IC50 in test [1] amounted to 32 nM.

Take `COc1ccc(S(=O)(=O)NC(=O)c2c(-c3ccc[nH]c3=O)c3cc(Cl)ccc3n2Cc2ccnc(N)c2)cc1`: the EC50 in the test with Hepatitis C virus was 500 nM. The IC50 in test [1] came to 22 nM.

Regarding `O=c1[nH]cccc1-c1c(-c2nc3ccccc3[nH]2)n(Cc2ccc(F)cc2F)c2ccc(Cl)cc12`, the EC50 in the test on Hepatitis C virus was determined as 8000 nM. Also, the IC50 in test [1] stood at 570 nM.

Consider `CS(=O)(=O)NCc1c(-c2ccc[nH]c2=O)c2cc(Cl)ccc2n1Cc1ccnc(N)c1`, for which, in test [1], the IC50 is more than 20000 nM.

Consider `Nc1cc(Cn2c(C(=O)NS(=O)(=O)c3cc(F)cc(F)c3)c(-c3ccc[nH]c3=O)c3cc(Cl)ccc32)ccn1`, for which the EC50 with Hepatitis C virus is 700 nM. Besides, in test [1], the concentration for half-maximal inhibition (IC50) came to 26 nM.

Turning to `Nc1cc(Cn2c(C3=NS(=O)(=O)c4ccccc4N3)c(-c3ccc[nH]c3=O)c3cc(Cl)ccc32)ccn1`, the EC50 with Hepatitis C virus is 600 nM. Moreover, the IC50 in test [1] was 12 nM.

As for `CS(=O)(=O)NC(=O)c1c(-c2ccc[nH]c2=O)c2cc(Cl)ccc2n1Cc1ccnc(N)c1`, in the test with Hepatitis C virus, the EC50 came to 300 nM. Besides, in test [1], the IC50 was found to be 18 nM.

Take `N#Cc1c(-c2ccc[nH]c2=O)c2cc(Cl)ccc2n1Cc1ccnc(N)c1`: the EC50 in the test on Hepatitis C virus was 8300 nM. Moreover, in test [1], the IC50 was more than 20000 nM.

With `CCOC(=O)c1c(-c2ccc[nH]c2=O)c2cc(Cl)ccc2n1Cc1ccnc(N)c1`, the IC50 in test [1] was more than 20000 nM.

`Nc1cc(Cn2c(C(=O)NS(=O)(=O)c3cccc(S(N)(=O)=O)c3)c(-c3ccc[nH]c3=O)c3cc(Cl)ccc32)ccn1`: in the test on Hepatitis C virus, the 50% effective concentration (EC50) was found to be 1900 nM. Moreover, the IC50 in test [1] turned out to be 34 nM.

`COC(=O)c1cccc(S(=O)(=O)NC(=O)c2c(-c3ccc[nH]c3=O)c3cc(Cl)ccc3n2Cc2ccnc(N)c2)c1`: the EC50 in the test with Hepatitis C virus came to 300 nM. Besides, in test [1], the IC50 is 27 nM.

In the case of `CS(=O)(=O)NC(=O)c1c(-n2c(=O)[nH]c3cscc3c2=O)c2cc(C(F)(F)F)ccc2n1Cc1ccccc1F`, the EC50 in the test on Hepatitis C virus turned out to be 700 nM. In addition, in test [1], the IC50 was 15 nM.

Consider `CS(=O)(=O)Nc1cccc(S(=O)(=O)NC(=O)c2c(-c3ccc[nH]c3=O)c3cc(Cl)ccc3n2Cc2ccnc(N)c2)c1`, for which the EC50 with Hepatitis C virus was 11 nM.

With `Nc1cc(Cn2c(C(=O)NS(=O)(=O)c3ccccc3N)c(-c3ccc[nH]c3=O)c3cc(Cl)ccc32)ccn1`, in the test with Hepatitis C virus, the EC50 is 1700 nM. In addition, the concentration for half-maximal inhibition (IC50) in test [1] was found to be 28 nM.

In the case of `Nc1cccc(S(=O)(=O)NC(=O)c2c(-c3ccc[nH]c3=O)c3cc(Cl)ccc3n2Cc2ccnc(N)c2)c1`, the EC50 in the test on Hepatitis C virus stood at 1000 nM. The concentration for half-maximal inhibition (IC50) in test [1] came out at 36 nM.

For `CS(=O)(=O)NC(=O)c1c(-c2ccc[nH]c2=O)c2cc(Cl)ccc2n1Cc1ccc(F)cc1F`, in the test on Hepatitis C virus, the half-maximal effective concentration (EC50) was determined as 2200 nM. For the same compound, the half-inhibitory concentration (IC50) in test [1] worked out at 41 nM.

As for `Nc1cc(Cn2c(C(=O)NS(=O)(=O)c3ccc(F)cc3F)c(-c3ccc[nH]c3=O)c3cc(Cl)ccc32)ccn1`, the EC50 in the test on Hepatitis C virus was found to be 1600 nM. Also, the IC50 in test [1] stood at 49 nM.

As to `Nc1cc(Cn2c(C(=O)NS(=O)(=O)c3cc(F)ccc3F)c(-c3ccc[nH]c3=O)c3cc(Cl)ccc32)ccn1`, the EC50 with Hepatitis C virus came out at 700 nM. The concentration for half-maximal inhibition (IC50) in test [1] was 28 nM.

As for `N#Cc1ccc(S(=O)(=O)NC(=O)c2c(-c3ccc[nH]c3=O)c3cc(Cl)ccc3n2Cc2ccnc(N)c2)cc1`, the EC50 in the test with Hepatitis C virus was determined as 1700 nM. In addition, the IC50 in test [1] turned out to be 36 nM.

Consider `Nc1cc(Cn2c(C(=O)NS(=O)(=O)c3ccccc3F)c(-c3ccc[nH]c3=O)c3cc(Cl)ccc32)ccn1`, for which the EC50 in the test on Hepatitis C virus is 800 nM. The IC50 in test [1] was 31 nM.

With `CS(=O)(=O)Nc1ccc(S(=O)(=O)NC(=O)c2c(-c3ccc[nH]c3=O)c3cc(Cl)ccc3n2Cc2ccnc(N)c2)cc1`, the concentration for a half-maximal effect (EC50) with Hepatitis C virus was found to be 500 nM. The IC50 in test [1] amounted to 20 nM.

Consider `O=C(NS(=O)(=O)CCCCl)c1c(-c2ccc[nH]c2=O)c2cc(Cl)ccc2n1Cc1ccccc1F`, for which the EC50 in the test with Hepatitis C virus stood at 2800 nM. Besides, the IC50 in test [1] stood at 8 nM.

As to `O=C(NS(=O)(=O)C1CC1)c1c(-c2ccc[nH]c2=O)c2cc(Cl)ccc2n1Cc1ccccc1F`, the EC50 with Hepatitis C virus amounted to 270 nM. Further, the IC50 in test [1] stood at 5 nM.

On to `O=C(NS(=O)(=O)C1CCCC1)c1c(-c2ccc[nH]c2=O)c2cc(Cl)ccc2n1Cc1ccccc1F`, for which, in the test on Hepatitis C virus, the EC50 came to 1400 nM. Moreover, in test [1], the IC50 is 28 nM.

Consider `Cc1ccc(S(=O)(=O)NC(=O)c2c(-c3ccc[nH]c3=O)c3cc(Cl)ccc3n2Cc2ccnc(N)c2)cc1`, for which the concentration giving a half-maximal response (EC50) with Hepatitis C virus came to 600 nM. The IC50 in test [1] came out at 19 nM.

With `CCNS(=O)(=O)c1c(-c2ccc[nH]c2=O)c2cc(Cl)ccc2n1Cc1ccc(F)cc1F`, the IC50 in test [1] came out at 3000 nM.

Take `Nc1cc(Cn2c(C(=O)NS(N)(=O)=O)c(-c3ccc[nH]c3=O)c3cc(Cl)ccc32)ccn1`: the EC50 with Hepatitis C virus turned out to be 2200 nM. Moreover, in test [1], the concentration for half-maximal inhibition (IC50) was determined as 29 nM.

`Nc1cc(Cn2c(C(=O)NS(=O)(=O)Cc3ccccc3)c(-c3ccc[nH]c3=O)c3cc(Cl)ccc32)ccn1`: the EC50 with Hepatitis C virus stood at 1200 nM. Besides, the concentration for half-maximal inhibition (IC50) in test [1] came to 24 nM.

On to `Nc1cc(Cn2c(C(=O)NS(=O)(=O)c3cccc(Cl)c3)c(-c3ccc[nH]c3=O)c3cc(Cl)ccc32)ccn1`, for which the EC50 in the test with Hepatitis C virus came to 1500 nM. Moreover, in test [1], the IC50 came out at 43 nM.

In the case of `CS(=O)(=O)NC(=O)c1c(-c2c[nH]c(=O)[nH]c2=O)c2cc(Cl)ccc2n1Cc1ccnc(N)c1`, in the test with Hepatitis C virus, the EC50 was 3000 nM. Further, the IC50 in test [1] was determined as 27 nM.

Turning to `CCS(=O)(=O)NC(=O)c1c(-c2ccc[nH]c2=O)c2cc(Cl)ccc2n1Cc1ccnc(N)c1`, in the test with Hepatitis C virus, the EC50 was found to be 600 nM. Further, in test [1], the 50% inhibitory concentration (IC50) was 18 nM.

Regarding `Nc1cc(Cn2c(C(=O)NS(=O)(=O)c3ccc(O)cc3)c(-c3ccc[nH]c3=O)c3cc(Cl)ccc32)ccn1`, in the test on Hepatitis C virus, the EC50 is 100 nM. For the same compound, the half-maximal inhibitory concentration (IC50) in test [1] was found to be 24 nM.

In the case of `NS(=O)(=O)c1c(-c2ccc[nH]c2=O)c2cc(Cl)ccc2n1Cc1ccc(F)cc1F`, the IC50 in test [1] came out at 2700 nM.

For the compound `Nc1cc(Cn2c(CC(=O)O)c(-c3ccc[nH]c3=O)c3cc(Cl)ccc32)ccn1`, the IC50 in test [1] is 7000 nM.

Turning to `CS(=O)(=O)NCCS(=O)(=O)NC(=O)c1c(-c2ccc[nH]c2=O)c2cc(Cl)ccc2n1Cc1ccccc1F`, the EC50 with Hepatitis C virus came out at 470 nM. In addition, in test [1], the IC50 stood at 5 nM.

With `CS(=O)(=O)NC(=O)Cc1c(-c2ccc[nH]c2=O)c2cc(Cl)ccc2n1Cc1ccnc(N)c1`, the 50% inhibitory concentration (IC50) in test [1] is 2200 nM.

`Nc1ccc(S(=O)(=O)NC(=O)c2c(-c3ccc[nH]c3=O)c3cc(Cl)ccc3n2Cc2ccnc(N)c2)cc1`: in the test on Hepatitis C virus, the EC50 was found to be 400 nM. Further, in test [1], the IC50 turned out to be 35 nM.

As for `CS(=O)(=O)Nc1cccc(S(=O)(=O)NC(=O)c2c(-c3ccc[nH]c3=O)c3cc(Cl)ccc3n2Cc2ccccc2F)c1`, the EC50 with Hepatitis C virus turned out to be 20 nM. Also, the IC50 in test [1] was found to be 18 nM.

Regarding `CC(C)(C)S(=O)(=O)NC(=O)c1c(-c2ccc[nH]c2=O)c2cc(Cl)ccc2n1Cc1ccnc(N)c1`, the half-maximal effective concentration (EC50) in the test with Hepatitis C virus is 1000 nM. Also, the concentration for half-maximal inhibition (IC50) in test [1] is 31 nM.

Take `Nc1cc(Cn2c(C(=O)NS(=O)(=O)c3ccccc3)c(-c3ccc[nH]c3=O)c3cc(Cl)ccc32)ccn1`: the EC50 with Hepatitis C virus is 400 nM. Further, the concentration for half-maximal inhibition (IC50) in test [1] was determined as 16 nM.

In the case of `CS(=O)(=O)NC(=O)c1c(-c2ccc[nH]c2=O)c2cc(Cl)ccc2n1Cc1ccccc1F`, in the test on Hepatitis C virus, the EC50 was 230 nM. In test [1], the IC50 stood at 33 nM.

Take `CS(=O)(=O)NC(=O)c1c(-c2ccc[nH]c2=O)c2cc(C(F)(F)F)ccc2n1Cc1ccccc1F`: in the test on Hepatitis C virus, the concentration giving a half-maximal response (EC50) is 120 nM. For the same compound, the half-inhibitory concentration (IC50) in test [1] came out at 6 nM.

Take `CC(C)S(=O)(=O)NC(=O)c1c(-c2ccc[nH]c2=O)c2cc(Cl)ccc2n1Cc1ccccc1F`: the EC50 in the test with Hepatitis C virus turned out to be 400 nM. The half-maximal inhibitory concentration (IC50) in test [1] was 13 nM.
